High-throughput results from PubChem.
HCV core dimer: blocks dimerization of HCV core protein | TR-FRET GST/Flag-core106 dimerization, 1536-well | inhibition, % at 5 µM | 300,000 tested, 0.33% active | AID 1899;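 active means inhibition above the mean of all tested compounds plus 3 SD, set per screening campaign, cut at about 45% in these data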
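Assay system: Tagged HCV core106 pair (GST and Flag) | Buffer or medium: KF-containing HEPES buffer, pH 7.45, DTT, CHAPS, BSA | Also added: Eu donor and XL665 acceptor anti-tag antibodies | Dosing: One concentration, 5 µM, in 0.5% DMSO | Timing: 4 h at 22.5 °C | Technique: TR-FRET 671 and 617 nm emission | Repeats: Singlicate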
EBNA-1 inh: blocks EBNA-1 binding to DNA; inhibition, % at 14.8 µM; 300,000 tested, 0.34% active; EBNA-1 DNA binding, fluorescence polarization; AID 1950; in the data active means inhibition above about 28%
UBC9 SUMO inh: SUMOylation inhibition. HTRF SUMOylation assay, SAE1/SAE2 + UBC9, in vitro. inhibition, % at 35 µM. 290,000 tested, 0.36% active. AID 2006; in the data active means inhibition above about 50%, passing the limit was not always enough
Target sequence (P63279 whole entry, looked up): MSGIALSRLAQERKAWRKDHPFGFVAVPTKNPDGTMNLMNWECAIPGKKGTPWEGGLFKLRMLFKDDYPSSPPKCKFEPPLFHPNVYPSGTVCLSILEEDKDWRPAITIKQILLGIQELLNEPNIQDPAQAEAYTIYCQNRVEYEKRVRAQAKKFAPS
ZTA counter: counter-screen for EBNA-1 inhibitors: inhibitors of Epstein-Barr virus ZTA; AID 2234; 320,000 tested, 0.15% active; inhibition, % at 11 µM; ZTA-DNA binding, fluorescence polarization; in the data active means inhibition above about 33%
Target sequence (P03206 whole entry, looked up): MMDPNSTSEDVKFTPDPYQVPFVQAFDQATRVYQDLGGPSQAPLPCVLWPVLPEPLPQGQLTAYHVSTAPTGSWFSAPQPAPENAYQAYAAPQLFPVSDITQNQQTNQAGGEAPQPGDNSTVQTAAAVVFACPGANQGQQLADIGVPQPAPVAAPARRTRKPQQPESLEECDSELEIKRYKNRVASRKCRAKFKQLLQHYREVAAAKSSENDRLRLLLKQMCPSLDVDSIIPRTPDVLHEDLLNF
HCV NS3 hel inh: HCV NS3 helicase inhibition | inhibition, % at 10.9 µM | NS3 helicase DNA unwinding, Cy5 molecular beacon fluorescence | 290,000 tested, 0.56% active | AID 1800;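 active means inhibition above the mean of all tested compounds plus 3 SD, set per campaign, cut at about 35% in these data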;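 further: 0% = DMSO wells and 100% = thioflavine S control wells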
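Assay system – hepatitis C virus NS3 helicase domain fragment enzyme · Buffer or medium – MOPS pH 6.5, MgCl2, DTT, Tween20, BSA · Reagent – Cy5/quencher beacon DNA duplex and ATP to start · Compound – single 10.9 µM dose · Timing – 1 h at 25 °C · Technique – Cy5 beacon fluorescence read at start and 1 h · Measure – % inhibition of unwinding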
EBNA-1 confirm: EBNA-1 (EBV) inhibition, confirmation; shares compounds with EBNA-1 inh; inhibition, % at 14.8 µM; 830 tested, 35% active; Recombinant EBNA-1 DBD, Cy5-DNA fluorescence polarization;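 active means mean inhibition across replicates above a set limit taken from the earlier primary screen, cut at about 28% in these data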;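 further: plate controls were EBNA-1 protein with DMSO for no effect and wells lacking EBNA-1 for full effect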
ZTA DNA inh trip: ZTA (EBV) inhibition, triplicate counter-screen | inhibition, % at 11.1 µM | AID 2328 | shares compounds with EBNA-1 inh | 830 tested, under 10 active | Zta-ZRE DNA binding, Cy5 fluorescence polarization;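 active means mean inhibition over triplicates above a set limit taken from the primary EBNA-1 screen, cut at about 37% in these data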;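 further: purified full length Zta protein with Cy5 labeled ZRE DNA probe; 0% = Zta with DMSO and 100% = wells lacking Zta protein; inhibitors lower polarization by freeing the labeled DNA probe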
An asterisk follows results filed as active; nt = no result shown. Hits are enriched below; roughly 1.4% of the tested compounds scored in any of these assays.

SMILES	HCV core dimer	EBNA-1 inh	UBC9 SUMO inh	ZTA counter	HCV NS3 hel inh	EBNA-1 confirm	ZTA DNA inh trip
O=C(Cn1nnc(-c2ccc(CN3CCOCC3)cc2)n1)Nc1nc(-c2ccccc2)cs1	5.0	47.5*	-20.2	-2.2	-4.5	5.3	6.8
O=C(Nc1ccccc1F)c1cc2c(s1)-c1ccccc1S(=O)(=O)C2	4.1	52.8*	23.5	-1.6	-7.0	56.6*	-0.9
CCOC(=O)c1ccc(NC(=O)c2cccc(S(=O)(=O)N3c4ccccc4CC3C)c2)s1 (stereo not drawn)	13.8	40.1*	-4.6	-13.2	-26.0	10.4	-1.1
CC(C)Cn1c(N)c(C(=O)COC(=O)c2ccc3c(c2)OCCO3)c(=O)n(C)c1=O	0.0	28.5*	3.7	-2.0	-7.5	31.9*	4.6
Cc1cc(OCC(=O)NC(Cc2ccc(Cl)cc2)C(=O)O)c2c(C)c(C)c(=O)oc2c1 (stereo not drawn)	3.1	-8.4	34.6	8.6	0.9	nt	nt
CC(C)Cn1c(N)c(C(=O)CSc2ccc3c(c2)OCCO3)c(=O)n(C)c1=O	-1.3	53.8*	4.8	-5.8	0.8	47.4*	6.1
O=C(O)CCCC(=O)N1CCN(c2nc(-c3ccccc3Cl)c3cc(Br)ccc3n2)CC1	9.8	10.4	17.7	8.6	-33.9	nt	nt
COC(=O)c1ccc(Cn2nc(-c3cc(C)ccc3C)ccc2=O)cc1	nt	nt	2.4	nt	-6.2	nt	nt
COc1ccc2nc3sc(C(=O)NCc4cccs4)c(N)c3cc2c1	-9.0	31.3*	23.3	-3.8	7.5	6.9	17.2
CCN(CC)S(=O)(=O)c1ccc(C(=O)Nc2nnc(NC(=S)Nc3ccccc3)s2)cc1	25.1	38.5*	0.5	-22.6	-15.5	75.3*	-11.5
CCc1ccc(Nc2nnc(SCn3nnc4ccccc4c3=O)s2)cc1	18.5	-15.3	14.5	2.9	3.2	nt	nt
COCCCn1c(=S)[nH]c2sc3c(c2c1=O)CCCC3	-9.5	1.4	-11.4	-6.4	10.7	nt	nt
CCOC(=O)C1(Cc2cccc(OC)c2)CCN(Cc2cccn2-c2nccs2)CC1	4.2	-16.2	2.1	2.1	-12.0	nt	nt
COc1ccc(N2CCN(C3CCCN(C(=O)CSC)C3)CC2)cc1 (stereo not drawn)	-7.1	1.9	-7.0	-3.4	-8.8	nt	nt
CCOc1cc(/C=N/NC(=O)C(=O)N/N=C/c2ccc(O)c(OCC)c2)ccc1O	-12.7	27.7*	2.6	7.7	-0.4	23.1	-5.6
Cc1ccc(CNC(=O)CN2CCN(c3ccc(F)cc3)CC2)cc1	-0.3	-9.1	-6.5	-3.1	5.0	nt	nt
CCOc1cc(NS(=O)(=O)c2ccc(NC(C)=O)cc2)c(OCC)cc1NC(=O)c1cccs1	-9.7	41.1*	-25.2	-4.3	-13.4	27.8*	-12.4
N#Cc1c2c(c(Nc3ccc(O)cc3)n3c1nc1ccccc13)CCC2	-11.3	39.2*	34.5	-3.2	31.4	15.0	0.4
CCOC(=O)CC1COCCN1C(=O)c1cc(COc2ccc(F)cc2Cl)on1 (stereo not drawn)	10.6	-9.6	-7.3	2.0	8.8	nt	nt
O=C(N/C(=C\c1ccc(Br)cc1)c1nc2ccccc2[nH]1)c1ccco1	-4.0	49.0*	18.1	9.1	2.0	33.2*	1.9
Cc1ccc(N2CC(C(=O)OCc3nnc(-c4ccccc4)o3)CC2=O)cc1 (stereo not drawn)	-10.6	8.0	nt	-8.4	nt	nt	nt
O=C(Nc1ccc(S(=O)(=O)Nc2nccs2)cc1)c1ccc(N2C(=O)c3ccccc3C2=O)cc1	53.7*	61.4*	46.8	-2.3	29.3	24.9	30.9
O=C(Cn1nc(-c2ccc3c(c2)OCCO3)ccc1=O)Nc1cccc(NC(=O)c2ccccn2)c1	10.7	40.8*	7.3	0.6	0.0	43.4*	12.3
COc1ccccc1Nc1nnc(SCC(=O)Nc2cc(C)on2)s1	4.3	35.3*	32.5	-2.5	7.3	20.9	3.9
CCN(CC(=O)Nc1ccccc1OC)C(=O)c1cc(-c2ccccc2)nn1-c1ccccc1	9.2	44.9*	nt	1.6	nt	-5.8	-10.6
SMILES	HCV core dimer	EBNA-1 inh	UBC9 SUMO inh	ZTA counter	HCV NS3 hel inh	EBNA-1 confirm	ZTA DNA inh trip
COc1ccc2c(c1)c(CC(=O)Nc1cccc(S(N)(=O)=O)c1)c(C)n2C(=O)c1ccc(Cl)cc1	16.2	36.8*	9.4	-19.8	-5.1	-3.5	10.4
O=C(/C=C/c1ccccc1Cl)c1ccc(O)cc1	8.8	-1.6	8.5	13.7	-8.3	nt	nt
COc1ccc(/C=C/C(=O)Nc2ccccc2C(F)(F)F)cc1	-4.8	32.5*	3.2	8.4	-7.3	21.8	-3.4
CCc1ccccc1NC(=S)N=Nc1c(O)n(C)c2ccc(S(=O)(=O)N3CCOCC3)cc12	28.4	49.1*	-5.3	-2.8	-0.2	-6.4	-1.1
Cc1c(C(=O)N2CCN(S(=O)(=O)c3cc(F)ccc3F)CC2)oc2ccccc12	nt	nt	nt	-22.7	nt	nt	nt
CCOc1ccc(NC(=O)CCC(=O)NNC(=O)COc2ccc(C)cc2Br)cc1	7.8	50.5*	12.8	10.6	-31.8	99.3*	10.6
CCCCn1c(NC(=O)CC)c(C#N)c2nc3ccccc3nc21	0.4	6.0	10.4	22.1	10.2	nt	nt
CC(C)(C)c1ccc(Cn2nnc3c(=O)[nH]c(C4CCCN(C(=O)c5cccs5)C4)nc32)cc1 (stereo not drawn)	17.4	6.2	5.5	-10.7	-9.6	nt	nt
CC(=O)Nc1ccc(C(=O)N/N=C/c2ccc(F)cc2)cc1	4.1	2.3	27.0	4.6	9.3	nt	nt
CCOc1ccc(NC(=O)C2CCN(S(=O)(=O)c3ccc4c(c3)C(C)(C)C(=O)N4C)CC2)cc1	11.3	-0.2	-2.5	-1.3	5.0	nt	nt
CCCn1c(C)cc(/C=C(\C#N)C(=O)OCC(=O)Nc2cccc(OC)c2)c1C	15.7	67.2*	3.7	2.6	-5.0	0.4	2.2
Cc1nc(C(=O)Nc2cc(F)cc(Cl)c2)sc1C1(C)CC(c2ccccc2)=NO1 (stereo not drawn)	9.2	0.3	nt	0.2	nt	nt	nt
Cc1ccc2nc(SCC(=O)NCc3cccs3)c(C#N)cc2c1	36.9	32.6*	4.0	4.8	-5.0	-0.7	7.3
Cc1csc(NC(=O)COc2ccc3c(C)cc(=O)oc3c2)n1	5.9	44.4*	3.0	15.1	-11.1	47.2*	10.4
Cc1ccc(S(=O)(=O)N2CCC(C(=O)OCC(=O)N3CCc4ccccc43)CC2)cc1	5.8	32.7*	8.8	-7.2	-6.5	7.4	2.5
Cc1csc(NC(=O)c2ccc(=O)[nH]c2)n1	-2.9	3.5	28.8	2.8	-0.1	nt	nt
COCCN(Cc1cc2cc(C)cc(C)c2nc1Cl)C(=O)Nc1ccccc1	5.5	56.2*	-12.5	-12.2	4.7	-8.5	3.0
N#CCC(=N)N1CCN(c2cccc(Cl)c2)CC1	6.1	45.2*	-5.7	5.7	-8.6	-10.1	-1.3
CNC(=S)NNC(=O)c1sccc1OCc1cccc(C(F)(F)F)c1	-1.2	35.3*	3.1	1.2	2.7	65.1*	5.1
N#Cc1nc(-c2ccc(Cl)cc2)oc1NCc1cccc2c1OCO2	6.5	27.8*	10.3	10.3	-4.2	30.0*	5.2
